Laboratory results reported in the M2OR odorant receptor database.

Legend:
Conditions in all cases: stereoisomer not certain
UniProt Q8VG27 = molecular target: T1, UniProt Q8VG27
T1 sequence (whole entry): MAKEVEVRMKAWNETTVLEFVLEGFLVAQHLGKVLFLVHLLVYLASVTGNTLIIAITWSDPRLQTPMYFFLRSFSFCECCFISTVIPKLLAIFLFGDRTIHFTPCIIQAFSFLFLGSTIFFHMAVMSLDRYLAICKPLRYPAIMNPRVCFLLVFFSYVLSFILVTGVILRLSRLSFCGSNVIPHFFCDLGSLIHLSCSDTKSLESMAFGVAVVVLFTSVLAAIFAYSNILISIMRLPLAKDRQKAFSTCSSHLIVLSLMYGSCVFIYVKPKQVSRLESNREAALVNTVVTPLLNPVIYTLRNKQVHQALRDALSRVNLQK
Procedure, shortened: (§1)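 Whether a receptor–molecule pair is responsive (active) rests on the original authors' judgment that its measured signal was statistically different from baseline. Pairs without that judgment are non-responsive (inactive). Sources used varied assay methods, commonly transient luciferase assays in mammalian cell lines.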

UniProt Q8VG49 = molecular target: T2, UniProt Q8VG49
T2 sequence (whole entry): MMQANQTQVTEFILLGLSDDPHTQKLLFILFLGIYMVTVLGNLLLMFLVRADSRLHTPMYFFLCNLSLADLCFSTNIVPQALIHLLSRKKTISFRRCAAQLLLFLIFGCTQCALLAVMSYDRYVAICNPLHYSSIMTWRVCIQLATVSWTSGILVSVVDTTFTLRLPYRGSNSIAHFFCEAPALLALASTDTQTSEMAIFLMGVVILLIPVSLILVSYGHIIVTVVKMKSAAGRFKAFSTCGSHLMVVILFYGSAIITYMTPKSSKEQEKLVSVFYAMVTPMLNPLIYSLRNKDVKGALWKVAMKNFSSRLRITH
Procedure, shortened: as §1

UniProt Q8VG53 = molecular target: T3, UniProt Q8VG53
T3 sequence (whole entry): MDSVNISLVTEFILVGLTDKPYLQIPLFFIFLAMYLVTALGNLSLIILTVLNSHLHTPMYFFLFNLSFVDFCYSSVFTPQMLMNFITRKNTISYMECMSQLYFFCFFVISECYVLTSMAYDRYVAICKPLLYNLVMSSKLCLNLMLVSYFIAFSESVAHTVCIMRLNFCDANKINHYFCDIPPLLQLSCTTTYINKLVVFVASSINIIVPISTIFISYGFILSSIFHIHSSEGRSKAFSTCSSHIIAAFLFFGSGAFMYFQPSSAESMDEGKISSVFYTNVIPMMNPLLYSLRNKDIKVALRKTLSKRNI
Procedure, shortened: as §1

UniProt Q8VG64 = molecular target: T4, UniProt Q8VG64
T4 sequence (whole entry): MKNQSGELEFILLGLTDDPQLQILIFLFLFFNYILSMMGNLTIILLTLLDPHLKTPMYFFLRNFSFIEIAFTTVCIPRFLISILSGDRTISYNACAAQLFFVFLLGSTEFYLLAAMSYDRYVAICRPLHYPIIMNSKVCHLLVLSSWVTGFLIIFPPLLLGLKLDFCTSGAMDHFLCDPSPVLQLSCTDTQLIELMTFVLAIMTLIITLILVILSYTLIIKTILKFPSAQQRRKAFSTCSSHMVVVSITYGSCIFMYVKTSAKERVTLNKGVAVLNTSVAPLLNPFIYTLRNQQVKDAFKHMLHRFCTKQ
Procedure, shortened: as §1

UniProt Q8VG77 = molecular target: T5, UniProt Q8VG77
T5 sequence (whole entry): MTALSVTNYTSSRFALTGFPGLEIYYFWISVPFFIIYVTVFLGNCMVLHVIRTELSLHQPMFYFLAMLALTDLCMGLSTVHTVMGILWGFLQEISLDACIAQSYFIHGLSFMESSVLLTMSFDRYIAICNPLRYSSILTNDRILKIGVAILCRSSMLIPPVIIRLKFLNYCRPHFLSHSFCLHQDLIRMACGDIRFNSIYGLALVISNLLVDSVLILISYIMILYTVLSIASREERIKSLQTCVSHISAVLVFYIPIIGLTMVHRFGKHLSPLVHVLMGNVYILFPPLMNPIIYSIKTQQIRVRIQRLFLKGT
Procedure, shortened: as §1

UniProt Q8VG96 = molecular target: T6, UniProt Q8VG96
T6 sequence (whole entry): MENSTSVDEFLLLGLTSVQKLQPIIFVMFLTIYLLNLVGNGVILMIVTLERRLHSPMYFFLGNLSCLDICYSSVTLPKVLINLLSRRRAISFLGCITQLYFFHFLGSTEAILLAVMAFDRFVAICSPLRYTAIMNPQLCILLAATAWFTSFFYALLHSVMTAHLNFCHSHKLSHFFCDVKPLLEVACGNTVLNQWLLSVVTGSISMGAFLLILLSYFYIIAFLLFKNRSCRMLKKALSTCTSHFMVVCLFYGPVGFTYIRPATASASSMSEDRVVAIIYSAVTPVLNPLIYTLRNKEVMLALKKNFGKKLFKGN
Procedure, shortened: as §1

UniProt Q8VGB9 = molecular target: T7, UniProt Q8VGB9
T7 sequence (whole entry): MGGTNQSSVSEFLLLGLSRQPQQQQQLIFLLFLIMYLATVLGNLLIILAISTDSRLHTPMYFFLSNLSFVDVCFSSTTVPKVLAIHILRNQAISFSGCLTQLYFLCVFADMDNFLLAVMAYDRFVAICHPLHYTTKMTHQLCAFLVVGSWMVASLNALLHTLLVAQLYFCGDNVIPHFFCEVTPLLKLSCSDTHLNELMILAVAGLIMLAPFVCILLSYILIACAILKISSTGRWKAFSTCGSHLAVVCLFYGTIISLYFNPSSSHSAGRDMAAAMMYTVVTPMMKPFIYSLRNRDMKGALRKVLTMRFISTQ
Procedure, shortened: as §1

UniProt Q8VGC6 = molecular target: T8, UniProt Q8VGC6
T8 sequence (whole entry): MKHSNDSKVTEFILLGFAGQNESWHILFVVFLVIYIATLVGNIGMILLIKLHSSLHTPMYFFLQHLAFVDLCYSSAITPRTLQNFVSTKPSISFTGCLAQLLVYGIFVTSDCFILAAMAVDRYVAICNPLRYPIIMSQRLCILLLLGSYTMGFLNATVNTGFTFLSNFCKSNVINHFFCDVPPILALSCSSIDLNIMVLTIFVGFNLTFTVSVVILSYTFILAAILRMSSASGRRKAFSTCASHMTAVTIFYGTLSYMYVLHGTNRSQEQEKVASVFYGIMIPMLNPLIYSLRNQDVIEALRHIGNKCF
Procedure, shortened: as §1

UniProt Q8VGD7 = molecular target: T9, UniProt Q8VGD7
T9 sequence (whole entry): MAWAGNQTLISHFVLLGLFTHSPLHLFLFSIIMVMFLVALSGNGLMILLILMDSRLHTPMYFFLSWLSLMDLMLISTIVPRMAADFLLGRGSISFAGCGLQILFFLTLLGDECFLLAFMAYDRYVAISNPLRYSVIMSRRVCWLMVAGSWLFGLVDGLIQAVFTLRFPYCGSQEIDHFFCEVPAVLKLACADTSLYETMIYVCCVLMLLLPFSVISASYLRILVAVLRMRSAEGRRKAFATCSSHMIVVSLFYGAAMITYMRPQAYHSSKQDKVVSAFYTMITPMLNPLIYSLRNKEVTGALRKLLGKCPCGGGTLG
Procedure, shortened: as §1

UniProt Q8VGH1 = molecular target: T10, UniProt Q8VGH1
T10 sequence (whole entry): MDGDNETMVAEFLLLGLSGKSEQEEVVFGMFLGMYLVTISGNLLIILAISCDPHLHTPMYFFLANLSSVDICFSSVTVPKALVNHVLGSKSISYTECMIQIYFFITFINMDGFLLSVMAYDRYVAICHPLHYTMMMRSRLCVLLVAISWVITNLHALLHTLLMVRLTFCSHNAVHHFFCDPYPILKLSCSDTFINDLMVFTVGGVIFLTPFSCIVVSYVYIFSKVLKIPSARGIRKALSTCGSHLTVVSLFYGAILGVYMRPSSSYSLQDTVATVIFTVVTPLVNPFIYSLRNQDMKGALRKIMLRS
Procedure, shortened: as §1

UniProt Q8VGJ1 = molecular target: T11, UniProt Q8VGJ1
T11 sequence (whole entry): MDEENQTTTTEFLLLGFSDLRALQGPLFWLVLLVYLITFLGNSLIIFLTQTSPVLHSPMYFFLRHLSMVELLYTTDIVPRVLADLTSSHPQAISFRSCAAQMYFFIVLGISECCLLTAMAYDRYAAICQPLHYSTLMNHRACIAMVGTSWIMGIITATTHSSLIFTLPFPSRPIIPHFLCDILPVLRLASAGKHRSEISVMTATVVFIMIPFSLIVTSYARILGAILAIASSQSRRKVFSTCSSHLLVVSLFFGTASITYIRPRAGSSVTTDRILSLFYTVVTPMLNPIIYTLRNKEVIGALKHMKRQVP
Procedure, shortened: as §1

UniProt Q8VGJ3 = molecular target: T12, UniProt Q8VGJ3
T12 sequence (whole entry): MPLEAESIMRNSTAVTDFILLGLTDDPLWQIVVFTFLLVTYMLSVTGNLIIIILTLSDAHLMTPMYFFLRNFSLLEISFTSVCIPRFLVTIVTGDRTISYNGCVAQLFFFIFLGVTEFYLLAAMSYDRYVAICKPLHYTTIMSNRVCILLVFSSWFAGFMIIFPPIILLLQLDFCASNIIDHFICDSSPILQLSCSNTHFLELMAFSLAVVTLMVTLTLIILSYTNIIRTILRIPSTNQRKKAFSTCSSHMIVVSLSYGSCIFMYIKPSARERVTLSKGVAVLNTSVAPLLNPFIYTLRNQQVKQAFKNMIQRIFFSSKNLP
Procedure, shortened: as §1

UniProt Q8VGJ5 = molecular target: T13, UniProt Q8VGJ5
T13 sequence (whole entry): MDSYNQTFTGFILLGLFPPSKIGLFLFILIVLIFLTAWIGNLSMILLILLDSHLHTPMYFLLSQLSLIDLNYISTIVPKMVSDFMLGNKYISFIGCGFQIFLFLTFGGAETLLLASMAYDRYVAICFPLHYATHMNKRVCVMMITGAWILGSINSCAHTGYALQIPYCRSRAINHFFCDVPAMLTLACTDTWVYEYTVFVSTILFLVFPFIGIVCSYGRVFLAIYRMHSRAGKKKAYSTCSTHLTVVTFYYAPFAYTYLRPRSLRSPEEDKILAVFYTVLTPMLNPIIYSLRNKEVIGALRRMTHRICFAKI
Procedure, shortened: as §1

UniProt Q8VGL0 = molecular target: T14, UniProt Q8VGL0
T14 sequence (whole entry): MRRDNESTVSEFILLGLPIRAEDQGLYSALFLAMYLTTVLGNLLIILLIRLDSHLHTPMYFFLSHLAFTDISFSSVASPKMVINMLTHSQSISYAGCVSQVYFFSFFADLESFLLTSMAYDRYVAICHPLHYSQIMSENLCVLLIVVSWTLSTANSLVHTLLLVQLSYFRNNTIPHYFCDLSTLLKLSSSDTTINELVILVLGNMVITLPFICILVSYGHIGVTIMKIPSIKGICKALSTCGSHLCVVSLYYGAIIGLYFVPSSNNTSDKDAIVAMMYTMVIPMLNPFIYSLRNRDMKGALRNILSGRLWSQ
Procedure, shortened: as §1

UniProt Q8VGL7 = molecular target: T15, UniProt Q8VGL7
T15 sequence (whole entry): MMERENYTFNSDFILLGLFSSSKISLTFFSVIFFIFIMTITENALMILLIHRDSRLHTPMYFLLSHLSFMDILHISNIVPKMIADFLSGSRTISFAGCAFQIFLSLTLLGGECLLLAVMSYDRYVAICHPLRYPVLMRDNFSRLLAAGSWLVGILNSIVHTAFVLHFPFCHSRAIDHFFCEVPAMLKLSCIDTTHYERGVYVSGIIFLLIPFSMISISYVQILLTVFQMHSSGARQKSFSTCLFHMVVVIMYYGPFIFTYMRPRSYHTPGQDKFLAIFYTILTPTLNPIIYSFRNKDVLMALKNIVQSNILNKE
Procedure, shortened: as §1
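Further: active if original authors judged signal statistically different from baseline.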

SMILES	odorant receptor agonist call (UniProt Q8VG27)	odorant receptor agonist call (UniProt Q8VG49)	odorant receptor agonist call (UniProt Q8VG53)	odorant receptor agonist call (UniProt Q8VG64)	odorant receptor agonist call (UniProt Q8VG77)	odorant receptor agonist call (UniProt Q8VG96)	odorant receptor agonist call (UniProt Q8VGB9)	odorant receptor agonist call (UniProt Q8VGC6)	odorant receptor agonist call (UniProt Q8VGD7)	odorant receptor agonist call (UniProt Q8VGH1)	odorant receptor agonist call (UniProt Q8VGJ1)	odorant receptor agonist call (UniProt Q8VGJ3)	odorant receptor agonist call (UniProt Q8VGJ5)	odorant receptor agonist call (UniProt Q8VGL0)	odorant receptor agonist call (UniProt Q8VGL7)
CCCCCOC(=O)CCCCC	inactive	inactive	inactive	inactive	inactive	inactive	inactive	inactive	inactive	inactive	inactive	inactive	inactive	inactive	inactive
CCCCCC(C=O)=Cc1ccccc1	inactive	–	inactive	inactive	–	–	inactive	inactive	–	–	–	inactive	–	inactive	–
CC1CC=CCCCCCCCCCC(=O)C1 (stereo unspecified)	inactive	–	inactive	inactive	–	–	inactive	inactive	–	–	–	inactive	–	inactive	–
CCc1ccccc1O	inactive	–	inactive	inactive	–	–	inactive	inactive	–	–	–	inactive	–	active	–
Cc1ccc2c(c1)OCC(=O)CO2	inactive	–	inactive	inactive	–	–	inactive	inactive	–	–	–	inactive	–	inactive	–
CCCCCCCCCC=CC=O	inactive	–	inactive	inactive	–	–	inactive	inactive	–	–	–	inactive	–	inactive	–
CCCCCOC(=O)CC	inactive	–	inactive	inactive	–	–	inactive	inactive	–	–	–	inactive	–	inactive	–
CCCCCCCCCCCO	inactive	–	inactive	inactive	–	–	inactive	inactive	–	–	–	inactive	–	inactive	–
C=CC(=O)CCCCC	inactive	–	inactive	inactive	–	–	inactive	inactive	–	–	–	inactive	–	inactive	–
